The values below come from ChEMBL document CHEMBL1144909, “Design, synthesis, and biological evaluation of a series of fluoroquinoanthroxazines with contrasting dual mechanisms of action against topoisomerase II and G-quadruplexes” (J Med Chem, 2003).

The source made the active and inactive calls. The rule behind the calls is not given here. Where only a bound is given, the exact number is not on record here.

Experiment [1] deals with RPMI-8226. Briefly: Cytotoxicity of compound against 8226/DOX1V cells. It is filed as functional, Homo sapiens. The method, boiled down:
(§1)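 MTT assay. Exponentially growing cells (1–2 × 10^3 per well) seeded day 0; graded compound concentrations added day 1; on day 4, MTT (1 mg/mL in DPBS) added for 4 h at 37 °C. 8226/S (RPMI 8226 myeloma) and doxorubicin-resistant, topoisomerase II-reduced 8226/DOX1V; MCF7 breast cells. Myeloma values are the mean ± SD of four experiments; IC50 in μM.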

Experiment [2] addresses T1, DNA topoisomerase II (Homo sapiens) (UniProt P11388+Q02880). Briefly: Inhibition against decatenation activity of DNA topoisomerase II at a concentration of 100 uM. The class given is protein assay. In a few lines:
(§2)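 Human topoisomerase II (2 units) was then added for 30 min at 37 °C. Sarkosyl stop; products resolved on 1% agarose with ethidium bromide; decatenated kDNA quantified by densitometry.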

For experiment [3], the system named is MCF7. Briefly: Cytotoxicity of compound was tested against MCF-7 breast cancer cells. It is filed as functional, cell-based. The following applies: Homo sapiens. The method, boiled down:
as §1

The target in experiment [4] is T2, DNA polymerase I, thermostable (Thermus aquaticus, UniProt P19821). Kind of experiment: Inhibition of Taq DNA polymerase.
For experiment [5], the system named is RPMI-8226. Kind of experiment: Cytotoxicity of compound against 8226/S cells. It is filed as functional, Homo sapiens. The method, boiled down:
as §1

Experiment [6] has as its target T2, DNA polymerase I, thermostable. Kind of experiment: Inhibition of Taq DNA polymerase by TRAP assay.
The nature of experiment [7]: Ratio of cytotoxicity of DOX1V/S cells. The class given is functional. In a few lines:
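Ratio of IC50 in 8226/DOX1V (doxorubicin-resistant, reduced topoisomerase II) to IC50 in parental 8226/S. Both IC50s come from a 3-day MTT assay, each the mean of four experiments.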

The target in experiment [8] is T1, DNA topoisomerase II (Homo sapiens). Kind of experiment: Inhibition against decatenation activity of DNA topoisomerase II at a concentration of 3.2 uM. It is filed as protein assay. In a few lines: as §2

T2 sequence (P19821 whole entry): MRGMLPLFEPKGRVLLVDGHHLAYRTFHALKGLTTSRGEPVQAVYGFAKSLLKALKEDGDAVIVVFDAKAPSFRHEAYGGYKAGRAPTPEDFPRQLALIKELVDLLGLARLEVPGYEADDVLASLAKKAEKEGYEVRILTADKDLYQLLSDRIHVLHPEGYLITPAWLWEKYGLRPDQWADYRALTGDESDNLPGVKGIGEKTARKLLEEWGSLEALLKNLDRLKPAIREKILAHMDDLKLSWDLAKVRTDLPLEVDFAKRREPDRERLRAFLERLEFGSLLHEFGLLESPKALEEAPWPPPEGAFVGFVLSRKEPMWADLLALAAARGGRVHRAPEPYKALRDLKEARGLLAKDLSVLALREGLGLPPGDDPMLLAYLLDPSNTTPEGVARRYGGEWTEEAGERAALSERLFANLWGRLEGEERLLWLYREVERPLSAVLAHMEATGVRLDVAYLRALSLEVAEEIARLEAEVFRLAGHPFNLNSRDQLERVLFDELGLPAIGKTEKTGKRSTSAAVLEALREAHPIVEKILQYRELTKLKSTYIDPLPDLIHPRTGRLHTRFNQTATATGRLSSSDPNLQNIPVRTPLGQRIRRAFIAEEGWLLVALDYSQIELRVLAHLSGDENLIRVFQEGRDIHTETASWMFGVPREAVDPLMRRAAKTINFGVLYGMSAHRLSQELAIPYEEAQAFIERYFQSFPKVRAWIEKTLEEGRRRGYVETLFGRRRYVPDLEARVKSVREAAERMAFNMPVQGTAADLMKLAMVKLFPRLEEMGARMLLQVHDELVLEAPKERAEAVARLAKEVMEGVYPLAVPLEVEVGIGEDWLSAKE

The term inhibition denotes the share of the control response that was lost under treatment. The term IC50 denotes the concentration that gives 50% inhibition. For `N[C@@H]1CCN(c2c(F)cc3c(=O)c(C(=O)O)cn4c3c2Oc2cc3c(ccc5ccccc53)cc2-4)C1`, the Average in experiment [1] was above 10 µM; in experiment [5], 5.46 µM. For the same compound, the inhibition result in experiment [2] is “inactive”. The half-inhibitory concentration (IC50) was found to be 4.3 µM in experiment [3] and 2.4 µM in experiment [4].
As for `N[C@H]1CCN(c2c(F)cc3c(=O)c(C(=O)O)cn4c3c2Oc2c-4ccc3c2ccc2ccccc23)C1`, the Average is 2.775 µM in experiment [1] and 0.69 µM in experiment [5]. In addition, the inhibition entry in experiment [2] is “inactive”. The concentration for half-maximal inhibition (IC50) in experiment [6] was found to be 21 µM; in experiment [3], 1.1 µM; in experiment [4], 0.67 µM. In addition, the Ratio in experiment [7] is given as 4.02.
Turning to `N[C@H]1CCN(c2c(F)cc3c(=O)c(C(=O)O)cn4c3c2Oc2cc3c(ccc5ccccc53)cc2-4)C1`, the Average in experiment [1] and in experiment [5] was above 10 µM throughout. The inhibition entry in experiment [2] was “inactive”. Besides, the IC50 in experiment [3] is 14.2 µM; in experiment [4] it was 5.7 µM.
For `COc1cccc2c1C(=O)c1c(O)c3c(c(O)c1C2=O)C[C@@](O)(C(=O)CO)C[C@@H]3O[C@H]1C[C@H](N)[C@H](O)[C@H](C)O1` [DOXORUBICIN], the Average is 0.32 µM in experiment [1] and 0.037 µM in experiment [5]. The Ratio in experiment [7] was 8.65.
As for `N[C@@H]1CCN(c2c(F)cc3c(=O)c(C(=O)O)cn4c3c2Oc2c-4ccc3c2ccc2ccccc23)C1`, the Average was 0.501 µM in experiment [1] and 0.324 µM in experiment [5]. Moreover, the inhibition entry in experiment [2] was “inactive”. Moreover, the IC50 in experiment [6] came out at 5.6 µM; in experiment [3], 0.46 µM; in experiment [4] it was 0.06 µM. Moreover, the Ratio in experiment [7] was 1.55.
On to `N[C@H]1CCN(c2c(F)cc3c(=O)c(C(=O)O)cn4c3c2Oc2ccccc2-4)C1`, for which the inhibition in experiment [8] stood at 50%.
